Molecules are shown by their SMILES. Screen size: about 370,000 compounds; about 2,000 (0.54%) were called active. What follows is part of a selection rich in actives, with near analogues and random picks from the rest. Values without a mark were called inactive.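 Rule for the calls: active = inhibition exceeding the mean over every tested compound plus 3 SD (cut at about 30% in these data); inactive = the rest.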

Sequence of (Lyso)-N-acylphosphatidylethanolamine lipase (Mus musculus) (Q8VD66 whole entry, looked up): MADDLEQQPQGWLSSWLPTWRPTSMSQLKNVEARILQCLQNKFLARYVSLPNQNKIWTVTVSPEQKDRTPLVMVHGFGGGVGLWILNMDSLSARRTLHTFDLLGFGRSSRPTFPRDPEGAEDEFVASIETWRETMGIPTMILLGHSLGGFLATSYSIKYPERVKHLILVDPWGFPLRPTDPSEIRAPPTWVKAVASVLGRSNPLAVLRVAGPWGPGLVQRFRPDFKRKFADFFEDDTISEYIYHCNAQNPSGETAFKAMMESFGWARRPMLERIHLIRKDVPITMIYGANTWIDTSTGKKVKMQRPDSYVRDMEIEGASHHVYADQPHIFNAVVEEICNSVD

The target of the assay is (Lyso)-N-acylphosphatidylethanolamine lipase (Mus musculus) (UniProt Q8VD66). The assay is described as follows: mouse ABHD4 hydrolase activity blockers – biochemical, fluorescence polarization, primary screen (AID 720543).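 Note: 0% = plate median of compound wells and 100% = S159A mutant with DMSO.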 The settings on record: purified mABHD4, FP-Rh probe fluorescence polarization; at 8.92 µM; hits give high values. Put shortly:
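Assay system: wild-type mouse ABHD4 protein; compound: single nominal dose of 8.92 µM, 0.89% DMSO final; schedule: 45 min + 60 min at 25 °C; measured by: FP readout, ex 525 nm / em 598 nm; evaluation: % inhibition of FP-Rh probe binding versus controls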
Background: In fluorescence polarisation assays a small probe gives low polarisation when free and higher when bound to something large.
As for `O=[N+]([O-])c1cc(Cl)cc(/C=N/NC(=S)Nc2cc(S(=O)(=O)N3CCOCC3)ccc2Cl)c1O`, the inhibition is 32.2% (active).
The result for `COC(=O)C[C@@H]1CC[C@@H]2[C@H](COc3ccc(NC(=O)c4cccc(F)c4)cc3C(=O)N2C)O1` reads -0.54%; that for `Cc1ccc(S(=O)(=O)N2CCC(C(=O)N[C@@H](C)C(=O)NCc3ccco3)CC2)cc1`, -2.84%; that for `CC(C)C(=O)N1c2ccccc2NC2=C(C(=O)CCC2)C1c1ccc(N(C)C)cc1` (stereo unspecified), 7.43%.
Consider `CCOC(=O)c1cc(-c2sc(NC(=O)c3ccccc3)nc2C)n(-c2ccc(Br)cc2)n1`, for which the inhibition is 1.18%.
Consider `COC(=O)c1c(-c2ccc(OC)cc2)c2c(c3c4cc(OC)ccc4n(S(=O)(=O)c4ccc(F)cc4)c13)C(=O)N(C)C2`, for which the inhibition is -0.06%.
The same measure for `Brc1ccccc1C1Nc2cccc3cccc(c23)N1`: 45.1% (active); for `COC(=O)c1ccc(COc2cc([N+](=O)[O-])cc3cccnc23)cc1`: 6.05%; for `Cc1c(NC(=O)C(=O)N/N=C/c2cccs2)c(=O)n(-c2ccccc2)n1C`: 3.46%.
The result for `CCc1c(C)nc2c(OC)cccc2c1Cl` reads 0.48%; that for `COC(=O)Cc1cc(=O)oc2c(C)c(O)ccc12`, -0.82%.
The same measure for `CCOC(=O)Cn1c2c(n(-c3ccc(F)cc3)c1=O)C=C(c1ccccc1)[C@@H](C)C(C(=O)N(C)C1CCCCC1)=C2`: 34.2% (active); for `Brc1c(CSc2nncc3ccccc23)nc2ccccn12`: -3.21%; for `C[C@@H]1CN([C@@H](C)CO)C(=O)c2cccc(NC(=O)Nc3cccc4ccccc34)c2O[C@H]1CN(C)S(=O)(=O)c1ccccc1F`: -0.79%.
With `O=C(O)c1cc([N+](=O)[O-])c(Nc2cccc3ccccc23)c([N+](=O)[O-])c1`, the inhibition was 35.4% (active).
For `COc1cc(C(=S)NC2CCCCC2)ccc1O`, the inhibition was 0.73%.
The result for `Cc1cccc(C)c1NC(=O)CS(=O)CC(=O)N1CCN(c2ccccc2)CC1` (stereo unspecified) reads -7.61%; that for `O=C(N/N=C/c1ccc(O)c(O)c1)C1c2ccccc2Oc2ccccc21`, 26.1%.
The same measure for `Cc1cccc(C2C3=C(CCCC3=O)N=C3c4ccccc4C(=O)C32)c1` (stereo unspecified): 25.7%; for `COC(=O)[C@]12C[C@H](CC(=O)NCc3cccc4ccccc34)C(=O)N(CCc3ccc(OC)c(OC)c3)C1=C[C@H](C1CCCC1)O[C@@H]2C`: -10.3%; for `CCc1ccc(-c2nn(-c3ccccc3)cc2CSC(=N)N)cc1`: 52.2% (active).
The same measure for `CCOC(=O)/C=C/c1ccc(C(F)(F)F)cc1S(=O)(=O)NC(C)(C)C`: -26.5%; for `O=C(Nn1c(SCc2ccc([N+](=O)[O-])cc2)nc2ccccc2c1=O)c1ccc(F)cc1`: -52.4%; for `CCc1ccc(-c2nn(-c3ccccc3C)cc2C(=O)N2CCN(C3CCS(=O)(=O)C3)CC2)cc1` (stereo unspecified): 5.26%.
For the molecule `COc1ccccc1Cc1c(-c2ccc(Cl)cc2)nc2ccc(Cl)cn12`, the inhibition is -4.24%.
The same measure for `CCn1c(/C=C/Nc2ccccc2)[n+](CC)c2ccc(C(=O)OCC(F)(F)F)cc21`: -4.64%.

One may read the inhibition as the drop in the measured response relative to a control, in per cent.

Source of the values: PubChem BioAssay AID720543 (The Scripps Research Institute Molecular Screening Center, 2013).
